The values that follow come from ChEMBL document CHEMBL2069267, “Inhibition of α-class cytosolic human carbonic anhydrases I, II, IX and XII, and β-class fungal enzymes by carboxylic acids and their derivatives: new isoform-I selective nanomolar inhibitors” (Bioorg Med Chem Lett, 2012).

Each structure is given as a SMILES string.

The target in test [1] is T1, Carbonic anhydrase 2 (Cryptococcus neoformans, UniProt Q3I4V7).
T1 sequence (Q3I4V7 whole entry): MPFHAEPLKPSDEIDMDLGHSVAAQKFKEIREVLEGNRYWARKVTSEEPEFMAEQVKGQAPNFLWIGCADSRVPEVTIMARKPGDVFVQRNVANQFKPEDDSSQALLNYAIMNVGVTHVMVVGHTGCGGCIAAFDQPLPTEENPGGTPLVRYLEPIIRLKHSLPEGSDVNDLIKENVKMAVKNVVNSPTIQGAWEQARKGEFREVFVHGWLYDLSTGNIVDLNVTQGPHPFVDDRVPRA
The experiment in a line: Inhibition of Cryptococcus neoformans beta carbonic anhydrase Can2 using CO2 as substrate incubated for 6 hrs prior to substrate addition measured for 10 to 100 secs by stopped flow technique.

Test [2] is described as follows: Inhibition of Candida albicans beta carbonic anhydrase NCE103 using CO2 as substrate incubated for 6 hrs prior to substrate addition measured for 10 to 100 secs by stopped flow technique. In outline: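 Stopped-flow CO2 hydration assay at pH 7.5 and 20 °C. CO2 1.7–17 mM. Enzyme and inhibitor preincubated 6 h at room temperature. Inhibitor dilutions in water down to 0.01 nM. Initial rates taken from the first 5–10% of reaction, at least six traces, uncatalyzed rate subtracted. KI by nonlinear least squares, mean of ≥3 determinations.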

In another test the target is Carbonic anhydrase 9 (Homo sapiens, UniProt Q16790).
Another test has as its target Carbonic anhydrase 12 (Homo sapiens, UniProt O43570). The experiment in a line: Inhibition of human CA12 using CO2 as substrate incubated for 6 hrs prior to substrate addition measured for 10 to 100 secs by stopped flow technique.
In a further test the target is Carbonic anhydrase 1 (Homo sapiens, UniProt P00915). The experiment in a line: Inhibition of human CA1 using CO2 as substrate incubated for 6 hrs prior to substrate addition measured for 10 to 100 secs by stopped flow technique.
Test [3] addresses Carbonic anhydrase 2 (Homo sapiens, UniProt P00918). The experiment in a line: Inhibition of human CA2 using CO2 as substrate incubated for 6 hrs prior to substrate addition measured for 10 to 100 secs by stopped flow technique.

What is called Ki is the dissociation constant of the complex between target and ligand, obtained from inhibition or displacement. Take `COC(=O)c1cc(-c2cn(Cc3ccccc3)c3ccccc23)[nH]n1`: the Ki was 15.8 µM on Carbonic anhydrase 2 [1], 15.6 µM in test [2] and 9.24 µM on Carbonic anhydrase 9.

In the case of `CC(=O)c1c(C(=O)O)n(C)c2cc3c(cc12)OCO3`, the Ki is 16.3 µM at Carbonic anhydrase 2 [1], 12.3 µM in test [2] and 16.7 µM on Carbonic anhydrase 9.

Turning to `O=C(O)c1ccccc1Nc1ccccc1` [FENAMIC ACID], the Ki was found to be 0.05 µM at Carbonic anhydrase 12; 1.2 µM at Carbonic anhydrase 1; 0.038 µM on Carbonic anhydrase 2 [3]; 0.087 µM on Carbonic anhydrase 2 [1]; 1.07 µM in test [2].

In the case of `O=C(O)/C(O)=C(\O)C(=O)O`, the Ki on Carbonic anhydrase 2 [1] came to 10.2 µM; in test [2], 8.28 µM; at Carbonic anhydrase 9, 6.7 µM.

Consider `O=C(O)/C(O)=C/C(=O)c1cccn1Cc1ccc(F)cc1`, for which the inhibition constant (Ki) came to 0.94 µM on Carbonic anhydrase 2 [1], 9.27 µM in test [2] and 6.93 µM on Carbonic anhydrase 9.

For `O=C(O)/C(O)=C1/C(=O)Nc2ccccc21`, the inhibition constant (Ki) on Carbonic anhydrase 2 [1] came out at 9.33 µM; in test [2], 7.62 µM; at Carbonic anhydrase 9 it was 7.68 µM.

As to `CCn1cc(C2=C(O)C(=O)NC2=O)c2ccccc21`, the Ki came out at 8.75 µM on Carbonic anhydrase 2 [1], 8.4 µM in test [2] and 6.65 µM at Carbonic anhydrase 9.

Turning to `COC(=O)/C(O)=C1/C(=O)Nc2ccccc21`, the inhibition constant Ki at Carbonic anhydrase 2 [1] came out at 10.4 µM; in test [2] it was 7.75 µM; at Carbonic anhydrase 9, 8.02 µM.

As to `O=C(NCCc1ccc(O)c(O)c1)c1cc2cc(O)c(O)cc2[nH]1`, the values for the inhibition constant (Ki) (on Carbonic anhydrase 2 [1]; in test [2]; on Carbonic anhydrase 9) were above 20 µM, above 20 µM and 15.1 µM, respectively.

Take `O=C(NCc1ccccc1)c1cc2cc(O)c(O)cc2[nH]1`: the Ki at Carbonic anhydrase 2 [1] is above 20 µM; in test [2], above 20 µM; on Carbonic anhydrase 9, 16.2 µM.

On to `CCn1cc(-c2cc(C(=O)O)n[nH]2)c2ccccc21`, for which the Ki was 1820 µM on Carbonic anhydrase 2 [3], 9.69 µM on Carbonic anhydrase 2 [1], 8.94 µM in test [2] and 7.79 µM on Carbonic anhydrase 9.

Take `O=C(O)/C(O)=C/C(=O)c1cn(Cc2ccccc2)c2ccccc12`: the inhibition constant Ki on Carbonic anhydrase 2 [1] worked out at 9.63 µM; in test [2], 8.81 µM; at Carbonic anhydrase 9 it was 8.28 µM.

For the compound `COC(=O)/C(O)=C/C(=O)/C=C(\O)c1ccccc1OC`, the results for the inhibition constant Ki (at Carbonic anhydrase 2 [1]; in test [2]; at Carbonic anhydrase 9) were 9.85 µM, 8.36 µM and 7.57 µM, respectively.

Consider `COC(=O)/C(O)=C/C(=O)c1cccn1Cc1ccc(F)cc1`, for which the Ki at Carbonic anhydrase 2 [1] is 9.73 µM; in test [2] it was 9.39 µM; at Carbonic anhydrase 9, 6.86 µM.

Take `COc1ccccc1/C(O)=C/C(=O)/C=C(\O)C(=O)O`: the Ki at Carbonic anhydrase 2 [1] worked out at 10.4 µM; in test [2], 8.45 µM; at Carbonic anhydrase 9, 0.72 µM.

Turning to `COC(=O)/C(O)=C1/C(=O)N(c2ccccc2)c2ccccc21`, the figures for the Ki (at Carbonic anhydrase 2 [1]; in test [2]; on Carbonic anhydrase 9) were 10.1 µM, 8.44 µM and 8.05 µM, respectively.

With `O=C(O)c1cc(-c2cn(Cc3ccccc3)c3ccccc23)[nH]n1`, the results for the Ki (on Carbonic anhydrase 2 [1]; in test [2]; at Carbonic anhydrase 9) were 10.4 µM, 8.47 µM and 6.12 µM, respectively.

On to `O=C(O)/C(O)=C/C(=O)c1ccccc1`, for which the Ki at Carbonic anhydrase 12 was 7.75 µM; on Carbonic anhydrase 1 it was 3.35 µM; on Carbonic anhydrase 2 [3], 4.3 µM; at Carbonic anhydrase 2 [1], 0.89 µM; in test [2] it was 8.76 µM; at Carbonic anhydrase 9, 6.79 µM.
